Values after ≈ are worked out from the molar mass of the structure shown.
Tests used:
[1] = tested on: Staphylococcus aureus; test: Antibacterial activity against Staphylococcus aureus after 24 hrs by broth dilution method; assay type: functional
Outline: (§1)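 NCCLS broth dilution in 96-well microtitre plates. Inoculum adjusted with sterile saline to 1.0×10^5 c.f.u./ml. Compounds dissolved in DMSO, with a broth-plus-DMSO solvent control. Incubated 24 h at 37 °C. MIC is the lowest concentration without visible growth. For MBC, clear wells were plated on Mueller Hinton agar for 24 h at 37 °C; MBC is the lowest concentration with no colonies. Duplicates, repeated three times; values in μg/ml.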

[2] = tested on: Escherichia coli; test: Antibacterial activity against Escherichia coli after 24 hrs by broth dilution method; assay type: functional; outline: as §1
[3] = tested on: HepG2; test: Cytotoxicity against human HepG2 cells after 48 hrs by sulforhodamine B assay; assay type: functional, cell-based; conditions: HepG2, 48 h
Outline: (§2)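 SRB assay. Cells seeded at 10⁴ cells/well and left 24 h to attach. Exposed to 0, 1, 2.5, 5 and 10 μg/ml for 48 h at 37 °C in humidified 5% CO₂. Fixed with trichloroacetic acid and stained 30 min with 0.4% SRB in 1% acetic acid. Washed with 1% acetic acid; bound dye extracted with Tris EDTA and absorbance read. IC50 taken from surviving fraction versus concentration curves.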

[4] = tested on: HCT-116; test: Cytotoxicity against human HCT116 cells after 48 hrs by sulforhodamine B assay; assay type: functional, cell-based; conditions: HCT-116, 48 h; outline: as §2

Row | Structure (SMILES) | MIC [1] [µg/mL] | MIC [2] [µg/mL] | MBC [1] [µg/mL] | MBC [2] [µg/mL] | IC50 [3] [µg/mL] | IC50 [4] [µg/mL]
1 | Nn1c(S)nnc1-c1ccc([N+](=O)[O-])o1 | 50 (≈ 220 µM) | 25 (≈ 110 µM) | 200 (≈ 880 µM) | 200 (≈ 880 µM) |  | 
2 | O=[N+]([O-])c1ccc(-c2nnc3n2NC(c2ccc[nH]2)S3)o1 (stereo unspecified) | 25 (≈ 82.2 µM) | 25 (≈ 82.2 µM) | 200 (≈ 657 µM) | 200 (≈ 657 µM) |  | 
3 | O=[N+]([O-])c1ccc(-c2nnc3n2NC(c2ccc([N+](=O)[O-])o2)S3)o1 (stereo unspecified) | 25 (≈ 71.4 µM) | 25 (≈ 71.4 µM) | 200 (≈ 571 µM) | 200 (≈ 571 µM) |  | 
4 | O=[N+]([O-])c1ccc(-c2nnc3n2NC(c2ccc([N+](=O)[O-])s2)S3)o1 (stereo unspecified) | 25 (≈ 68.2 µM) | 50 (≈ 136 µM) | 200 (≈ 546 µM) | 200 (≈ 546 µM) |  | 
5 | CCNc1nn2c(-c3ccc([N+](=O)[O-])o3)nnc2s1 | 25 (≈ 89.2 µM) | 25 (≈ 89.2 µM) | 100 (≈ 357 µM) | 200 (≈ 714 µM) |  | 
6 | CCCCNc1nn2c(-c3ccc([N+](=O)[O-])o3)nnc2s1 | 25 (≈ 81.1 µM) | 25 (≈ 81.1 µM) | 200 (≈ 649 µM) | 100 (≈ 324 µM) |  | 
7 | CC1(C)S[C@@H]2[C@H](NC(=O)[C@H](N)c3ccccc3)C(=O)N2[C@H]1C(=O)O [AMPICILLIN] | 25 (≈ 71.5 µM) | 12.5 (≈ 35.8 µM) | 50 (≈ 143 µM) | 25 (≈ 71.5 µM) |  | 
8 | COc1cccc2c1C(=O)c1c(O)c3c(c(O)c1C2=O)C[C@@](O)(C(=O)CO)C[C@@H]3O[C@H]1C[C@H](N)[C@H](O)[C@H](C)O1 [DOXORUBICIN] |  |  |  |  | 5.5 (≈ 10.1 µM) | 3.73 (≈ 6.86 µM)

Further lines, with some results ahead:

Row | MIC [1] [µg/mL] | MIC [2] [µg/mL] | Structure (SMILES) | MBC [1] [µg/mL] | MBC [2] [µg/mL] | IC50 [3] [µg/mL] | IC50 [4] [µg/mL]
9 | 25 (≈ 81.9 µM) | 25 (≈ 81.9 µM) | O=[N+]([O-])c1ccc(-c2nnc3n2NC(c2ccco2)S3)o1 (stereo unspecified) | 200 (≈ 655 µM) | 200 (≈ 655 µM) |  | 
10 | 25 (≈ 77.8 µM) | 50 (≈ 156 µM) | O=[N+]([O-])c1ccc(-c2nnc3n2NC(c2cccs2)S3)o1 (stereo unspecified) | 200 (≈ 622 µM) | 200 (≈ 622 µM) |  | 
11 | 25 (≈ 76.1 µM) | 50 (≈ 152 µM) | O=[N+]([O-])c1ccc(-c2nnc3sc(Nc4ccccc4)nn23)o1 | 50 (≈ 152 µM) | 100 (≈ 305 µM) | 4.23 (≈ 12.9 µM) | 4.38 (≈ 13.3 µM)
12 | 25 (≈ 72.2 µM) | 25 (≈ 72.2 µM) | O=[N+]([O-])c1ccc(-c2nnc3sc(Nc4ccc(F)cc4)nn23)o1 | 50 (≈ 144 µM) | 100 (≈ 289 µM) | 11.3 (≈ 32.6 µM) | 8.91 (≈ 25.7 µM)
13 | 25 (≈ 70.2 µM) | 25 (≈ 70.2 µM) | CCc1ccc(Nc2nn3c(-c4ccc([N+](=O)[O-])o4)nnc3s2)cc1 | 50 (≈ 140 µM) | 50 (≈ 140 µM) | 3.78 (≈ 10.6 µM) | 6.65 (≈ 18.7 µM)
14 | 100 (≈ 306 µM) | 50 (≈ 153 µM) | O=[N+]([O-])c1ccc(-c2nnc3n2N=C(c2ccccc2)CS3)o1 | 200 (≈ 611 µM) | 200 (≈ 611 µM) |  | 
15 | 25 (≈ 69.1 µM) | 25 (≈ 69.1 µM) | O=[N+]([O-])c1ccc(-c2nnc3n2N=C(c2ccc(Cl)cc2)CS3)o1 | 200 (≈ 553 µM) | 200 (≈ 553 µM) |  | 
16 | 25 (≈ 61.5 µM) | 25 (≈ 61.5 µM) | O=[N+]([O-])c1ccc(-c2nnc3n2N=C(c2ccc(Br)cc2)CS3)o1 | 200 (≈ 492 µM) | 200 (≈ 492 µM) |  | 
17 | 50 (≈ 134 µM) | 25 (≈ 67.1 µM) | O=[N+]([O-])c1ccc(C2=Nn3c(nnc3-c3ccc([N+](=O)[O-])o3)SC2)cc1 | 100 (≈ 269 µM) | 200 (≈ 537 µM) |  | 
18 | 50 (≈ 140 µM) | 25 (≈ 70 µM) | COc1ccc(C2=Nn3c(nnc3-c3ccc([N+](=O)[O-])o3)SC2)cc1 | 200 (≈ 560 µM) | 200 (≈ 560 µM) |  | 
